# Measured values: ChEMBL document CHEMBL2440053, “New route to the 5-((arylthio- and heteroarylthio)methylene)-3-(2,2,2-trifluoroethyl)-furan-2(5H)-ones--key intermediates in the synthesis of 4-aminoquinoline γ-lactams as potent antimalarial compounds” (Bioorg Med Chem Lett, 2013)
# Columns and labels:
# HUVEC [1] = assay: Cytotoxicity against HUVEC at 0.01 to 50 umol/L after 24 hrs by Tryptan Blue assay; format: cell-based; conditions: human
# Method in brief: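 Human umbilical vein endothelial cells (HUVEC) were exposed to final concentrations from 0.01 up to 50 μM. Cytotoxicity was reported as an IC50 or as a minimum cytotoxic value extrapolated from the tested range.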
# Plasmodium falciparum [2] = assay: Resistant index, ratio of IC50 for chloroquine-resistant Plasmodium falciparum W2 to IC50 for chloroquine-sensitive Plasmodium falciparum 3D7; format: functional
# Plasmodium falciparum [3] = assay: Antimalarial activity against chloroquine-resistant Plasmodium falciparum W2 after 48 to 72 hrs by SYBR green-1 assay; format: functional, organism-based
# Method in brief: (§1)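 P. falciparum culture tested in vitro on the CQ-sensitive 3D7 or CQ-resistant W2 clone. Each experiment was run twice, with wells in triplicate. IC50 in nM is the mean of at least two experiments.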
# Plasmodium falciparum [4] = assay: Antimalarial activity against chloroquine-sensitive Plasmodium falciparum 3D7 after 48 to 72 hrs by SYBR green-1 assay; format: functional, organism-based; method in brief: as §1
# HUVEC [5] = assay: Cytotoxicity against HUVEC up to 100 uM after 24 hrs by Tryptan Blue assay; format: cell-based; conditions: human
Compound,Activity (HUVEC [1]),Ratio IC50 (Plasmodium falciparum [2]),IC50 (Plasmodium falciparum [3]),IC50 (Plasmodium falciparum [4]),Activity (HUVEC [5])
O=C1C(CC(F)(F)F)=CC(O)(CSc2ncccn2)N1CCNc1ccnc2cc(Cl)ccc12 (centres undefined),Non-toxic,1.65,458 nM,278 nM,–
CN(CCNc1ccnc2cc(Cl)ccc12)CCN1C(=O)C(CC(F)(F)F)=CC1(O)CSc1ccc(Br)cc1 (centres undefined),–,–,42 nM,45 nM,Non-toxic
O=C1C(CC(F)(F)F)=CC(O)(CSc2ccccc2)N1CCNc1ccnc2cc(Cl)ccc12 (centres undefined),Non-toxic,1.56,167 nM,107 nM,–
O=C1C(CC(F)(F)F)=CC(O)(CSc2cccc[n+]2[O-])N1CCNc1ccnc2cc(Cl)ccc12 (centres undefined),Non-toxic,1.13,274 nM,242 nM,–
O=C1C(CC(F)(F)F)=CC(O)(CSc2ccccn2)N1CCNc1ccnc2cc(Cl)ccc12 (centres undefined),Non-toxic,1.22,218 nM,179 nM,–
Cn1cnnc1SCC1(O)C=C(CC(F)(F)F)C(=O)N1CCNc1ccnc2cc(Cl)ccc12 (centres undefined),–,>3.2,> 1600 nM,499 nM,–
CN(CCNc1ccnc2cc(Cl)ccc12)CCN1C(=O)C(CC(F)(F)F)=CC1(O)CSc1ccccc1 (centres undefined),–,–,55 nM,47 nM,Non-toxic
COc1ccc(SCC2(O)C=C(CC(F)(F)F)C(=O)N2CCNc2ccnc3cc(Cl)ccc23)cc1 (centres undefined),Non-toxic,1.71,173 nM,101 nM,–
O=C1C(CC(F)(F)F)=CC(O)(CSc2ccncc2)N1CCNc1ccnc2cc(Cl)ccc12 (centres undefined),–,7.48,666 nM,89 nM,–
CN(CCNc1ccnc2cc(Cl)ccc12)CCN1C(=O)C(CC(F)(F)F)=CC1(O)CSc1ccc(Cl)cc1 (centres undefined),–,–,57 nM,55 nM,Non-toxic
O=C1C(CC(F)(F)F)=CC(O)(CSc2ccc(F)cc2)N1CCNc1ccnc2cc(Cl)ccc12 (centres undefined),Non-toxic,2.49,759 nM,305 nM,–
